Source: ChEMBL document CHEMBL3612035, “Synthesis and biological evaluation of new curcumin analogues as antioxidant and antitumor agents: molecular modeling study” (Eur J Med Chem, 2015)

How the values were obtained:
[1] = Cytotoxicity against mouse EAC cells assessed as dead cells at 100 uM after 24 hrs by trypan blue dye exclusion method relative to control; type: functional, Ehrlich
In short: (§1)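 EAC cells came from ascitic fluid of female Swiss albino mice 7-8 days after inoculation and were washed in HEPES-buffered Hanks' salt solution. They were preincubated 24 h in RPMI 1640 with 10% fetal calf serum at 2 × 10⁵ cells/ml, 37 °C, 5% CO₂. Cells were then exposed to drug for 24 h, PBS-washed and counted by trypan blue exclusion. Survival = viable T/C × 100; triplicate mean.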

[2] = Cytotoxicity against mouse EAC cells assessed as dead cells at 25 uM after 24 hrs by trypan blue dye exclusion method relative to control; type: functional, Ehrlich; in short: as §1
[3] = Antioxidant activity assessed as inhibition of ABTS radical cation generation at 1 mg/ml by colorimetric method relative to control; type: physicochemical
In short: (§2)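 ABTS radical cation solution read at 734 nm. Test samples were added as a 1 mg/ml solution in MeOH/buffer (1:1 v/v); ascorbic acid (2 mM solution) and curcumin (1 mg/ml) were the standards. % inhibition = (Acontrol − Atest)/Acontrol × 100. Blank was solvent without ABTS.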

[4] = Cytotoxicity against mouse EAC cells assessed as dead cells at 50 uM after 24 hrs by trypan blue dye exclusion method relative to control; type: functional, Ehrlich; in short: as §1
[5] = Antitumor activity against mouse EAC cells allografted in Swiss albino mouse assessed as tumor growth inhibition at 75 mg/kg, po administered for 21 days measured 21 day post dose relative to control; type: functional; conditions: Ehrlich, 504 h, read-out: TGI
In short: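 EAC was kept by i.p. passage in female Swiss albino mice. Washed ascitic cells (5 × 10⁵ viable per 0.1 ml saline) were injected s.c. At 50–100 mm³, mice were split into groups of 10 and given compound 75 mg/kg orally in CMC for 21 consecutive days; controls got saline 5 ml/kg. Tumor size was read at day 0 and day 21. Inhibition was derived from ΔT/ΔC × 100.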

[6] = Antioxidant activity assessed as inhibition of ABTS radical cation generation at 2 mM by colorimetric method relative to control; type: physicochemical; conditions: 2000 µM; in short: as §2

inhibition (INH) [6] [%]	Structure (SMILES)	Activity [1] [%]	Activity [2] [%]	inhibition (INH) [3] [%]	Activity [4] [%]	inhibition in vivo at 75 mg/kg [5] [%]
	COc1ccc(/C=C2\CCCC3C2=NN(C2=NC(=O)/C(=C/c4ccc(OC)c(OC)c4)S2)C3c2ccc(OC)cc2)cc1 (stereo not given)	75.8	20.4	19.13	40	
	COc1cc(/C=C/C(=O)CC(=O)/C=C/c2ccc(O)c(OC)c2)ccc1O [CURCUMIN]			86.6		
	COc1ccc(/C=C/C2=NN(c3nc(-c4ccccc4)cs3)C(c3ccc(OC)cc3)C2)cc1 (stereo not given)	98.3	30.4	76	61.6	65
	CCN1C/C(=C\c2ccc(OC)cc2)C2=NN(c3nc(-c4ccccc4)cs3)C(c3ccc(OC)cc3)C2C1 (stereo not given)	95.4	27.8	60.52	50.2	
	CCN1C/C(=C\c2ccc(OC)cc2)C2=NN(c3nc(-c4ccc(Cl)cc4)cs3)C(c3ccc(OC)cc3)C2C1 (stereo not given)	100	98.3	82.6	100	82
	COc1ccc(/C=C2\CCCc3c2nc(N)c(C#N)c3-c2ccc(OC)c(OC)c2)cc1OC	84.2	24.9	9.73	45.1	
	N#Cc1c(N)nc2c(c1-c1ccc(O)cc1)CCC/C2=C\c1ccc(O)cc1	81	21.7	8.69	43.4	
	COc1ccc(/C=C2\CN(C)CC3C2=NN(c2nc(-c4ccc(Cl)cc4)cs2)C3c2ccc(OC)cc2)cc1 (stereo not given)	97.9	29.2	69.56	58	70
88.34	O=C1O[C@H]([C@@H](O)CO)C(O)=C1O [ASCORBIC ACID]					
	CCN1C/C(=C\c2ccc(OC)cc2)C2=NN(C(N)=S)C(c3ccc(OC)cc3)C2C1 (stereo not given)	99	31.7	88.17	66.5	77
	COc1ccc(/C=C2\CCC3C2=NN(c2nc(-c4ccc(Cl)cc4)cs2)C3c2ccc(OC)cc2)cc1 (stereo not given)	93.5	25	27.47	47.1	
	COc1cc(/C=C2\CCCc3c2nc(N)c(C#N)c3-c2ccc(O)c(OC)c2)ccc1O	99.7	60.2	46.6	84	80
	COc1ccc(/C=C/C2=NN(C(N)=S)C(c3ccc(OC)cc3)C2)cc1 (stereo not given)	98	28.7	84.52	57.5	76
	COc1ccc(/C=C2\CCCC3C2=NN(C2=NC(=O)/C(=C/c4ccc(Br)cc4)S2)C3c2ccc(OC)cc2)cc1 (stereo not given)	81.6	22	5.21	43.8	
	COc1ccc(/C=C2\CCCC3C2=NN(C2=NC(=O)/C(=C/c4ccc(Cl)cc4)S2)C3c2ccc(OC)cc2)cc1 (stereo not given)	84	23.8	25.73	46	
